We go through three molecules from paper PMC10979821 (Current pharmaceutical design, 2023).

“Also recorded” adds a separate entry of the source. Where two headings read alike, the source gives them in different places.

For data set [1] the following is noted: cited from earlier work.
Data set [2] is described as follows: Serum pharmacokinetics of THC and metabolites after inhaled or i.p. THC. The format is in vivo, female Sprague Dawley rats.
In data set [3] the test system is female Sprague Dawley rats. Put plainly: Locomotor activity in OpenField arena after i.p. or inhaled THC. It counts as in vivo, rat. As to conditions: for vertical plane entries (rearing), total: 45 minute session. In short, it runs like this: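 Separate cohort of adult female rats (n=15): habituation session, then five vehicle or THC days, each 3 days apart. Dosing was 2 mg/kg i.p., or 10 min vapour exposure (0.25 mL of 40 or 160 mg/mL; 0.19 or 0.76 mg/kg). Rats entered the arena immediately for 45 min, n=10–15 per group. Analysis: two-way RM ANOVA (time × treatment), Sidak or Tukey post hoc.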

The next data set deals with rodents. As to conditions: i.p. injected THC; cited from earlier work.
The conditions of data set [4]: cited from earlier work. The source holds these as a separate data set.
[5] abbreviates: 0.19 mg/kg vaporized/inhaled THC (0.25 mL of 40 mg/mL, 10 min exposure), serum.
Where [6] appears, read: 0.76 mg/kg vaporized/inhaled THC (0.25 mL of 160 mg/mL, 10 min exposure), serum.
Where [7] appears, read: 2 mg/kg THC i.p., serum, female Sprague Dawley rats.
Setting [8] is: female, Sprague Dawley, rat, serum, inhaled or intranasal, 0.19 mg/kg.
Where [9] appears, read: female, Sprague Dawley, rat, serum, inhaled or intranasal, 0.76 mg/kg.
Setting [10] is: female, Sprague Dawley, rat, serum, ip, 2 mg/kg.

What is called Tmax is the time at which the peak concentration occurs. In the case of “11-hydroxy-delta-9-tetrahydrocannabinol [11-OH-THC]”, in data set [1] (human, acute inhalation, % of THC), the “metabolite level relative to THC” value was “up to 30%”. Further, the Tmax turned out to be 5 min in data set [2] (0.19 mg/kg vaporized THC, time after conclusion of inhalation); 5 min in data set [2] (0.76 mg/kg vaporized THC, time after conclusion of inhalation); 20 min in data set [2] (2 mg/kg THC i.p., time post-injection). Moreover, the “Cmax (maximum serum concentration)” value in data set [2] (setting [5]) came to 14.4 ± 1.4 ng/mL; in data set [2] (setting [6]), 35.6 ± 7.4 ng/mL; in data set [2] (setting [7]), 84.2 ± 19.3 ng/mL.
A word on the AUC(0-inf): it is total exposure, with the tail of the curve extrapolated. Usually CL/F stands for clearance divided by bioavailability, as obtained after extravascular dosing. As a reminder, the Cmax is the highest concentration seen after dosing. A word on the Vd/F: it is the volume of distribution divided by bioavailability. In general, half-life refers to the time needed for the level to fall by half in the phase considered. As to `CCCCCc1cc(O)c2c(c1)OC(C)(C)[C@@H]1CCC(C)=C[C@@H]21` [THC, delta-9-tetrahydrocannabinol], the “vertical plane entries (rearing), total” value in data set [3] (0.19 mg/kg INH THC vs vehicle) is recorded as “Significantly reduced; also recorded: significantly decreased; also recorded: reduced rearing activity”. In addition, the floor plane distance result in data set [3] (0.76 mg/kg inhaled THC vs vehicle, at 20 minutes) was “significantly higher; also recorded: slightly heightened locomotion”. In addition, the “horizontal distance traveled or altered thigmotaxis” value in data set [3] (0.76 mg/kg inhaled THC, over a 45-minute period) is recorded as “minimal effect”. Also, the center distance travelled result in data set [3] (0.76 mg/kg vaporized THC vs vehicle, at 20 minutes) is reported as “significantly higher; also recorded: increased center distance travelled”. In data set [3] (2 mg/kg i.p. THC vs vehicle), the “vertical plane entries (rearing), total” value is listed as “Significantly reduced; also recorded: significant reduction; also recorded: reduced rearing activity”. For the same molecule, the “margin distance, post-hoc comparisons” value in data set [3] (vaporized THC 0.19 or 0.76 mg/kg vs vehicle) is “no significant post-hoc comparisons”. Moreover, in the data set with rodents, the “dose at which horizontal locomotion is affected” value is reported as no less than 15 mg/kg. The “time of peak THC brain levels” value in data set [4] (after THC inhalation in males, ref 35 (Hložek et al.)) is 15 min. The “mean Cmax levels of THC” value in data set [4] (female Sprague Dawley rats, 5 minutes post-30 minute inhalation of 200 mg/mL THC) is given as 303 ng/mL. The “time of peak THC brain levels” value in data set [4] (ref 26 (Baglot et al.)) was 30 min. Further, the “plasma concentration Cmax” value in data set [1] (human clinical study at a similar dose) is reported as 73.81 ± 63.09 ng/mL. Moreover, the “plasma Cmax values across individual subjects” value in data set [1] (human, 6 subjects given the same dose of THC under the same regime) was 70 to 280 ng/mL. For the same molecule, the “mean Cmax of THC” value in data set [1] (human, acute THC inhalation, whole blood, lowest mean across studies) is 4 ng/mL. Moreover, the “mean Cmax ranges in clinical studies” value in data set [1] (human, smoked or vaped cannabis at similar doses) is 4 to 162 ng/mL. In addition, the “Vss (volume of distribution at steady state)” value in data set [2] (0.19 mg/kg vaporized) was determined as 8.6 L/kg. The “Vss (volume of distribution at steady state)” value in data set [2] (0.76 mg/kg vaporized) was 24.4 L/kg. In data set [2] (setting [8]), the AUC(0-inf) is 87 ng·h/mL, the CL/F is 38.3 mL/min/kg, the Cmax was 43.3 ng/mL and the Tmax was 10 min. Besides, in data set [2] (setting [8]), the Vd/F came out at 7.4 L/kg, the half-life is 132 min and the k el was 8.33e-05 s⁻¹. Moreover, in data set [2] (setting [9]), the AUC(0-inf) is 94.4 ng·h/mL, the CL/F was 142 mL/min/kg, the highest concentration (Cmax) worked out at 71.6 ng/mL and the time to peak (Tmax) was 5 min. In addition, in data set [2] (setting [9]), the Vd/F was 33 L/kg, the half-life was 162 min and the k el was 8.33e-05 s⁻¹. Also, in data set [2] (setting [10]), the AUC(0-inf) was 364 ng·h/mL, the CL/F was 91.7 mL/min/kg, the Cmax turned out to be 108 ng/mL and the Tmax is 10 min. In addition, in data set [2] (setting [10]), the Vd/F is 26.9 L/kg, the half-life was 204 min and the k el is 5.56e-05 s⁻¹. Besides, in data set [2] (increasing inhaled THC dose from 0.19 mg/kg to 0.76 mg/kg), the “fold-change of Cmax values” is recorded as 1.6 fold.
With `CCCCCc1cc(O)c2c(c1)OC(C)(C)C1CCC(C(=O)O)=CC21` (stereo not shown) [THC-COOH, 11-nor-9-carboxy-delta-9-tetrahydrocannabinol], the “time detectable in the bloodstream after administration” value in data set [1] (humans) was no less than 7 days. The “Cmax (maximum serum concentration)” value stood at 20.9 ± 4.1 ng/mL in data set [2] (setting [5]), 19.9 ± 2.2 ng/mL in data set [2] (setting [6]) and 87.0 ± 21.8 ng/mL in data set [2] (setting [7]).
